As usually defined, the ED50 is the dose that gives a 50% effect, or the effect in half of the subjects.

We go through three compounds from ChEMBL document CHEMBL3739352, “Anticonvulsant activity, crystal structures, and preliminary safety evaluation of N-trans-cinnamoyl derivatives of selected (un)modified aminoalkanols” (Eur J Med Chem, 2016).

Active and inactive are the calls of the source. The rule behind the calls is not given here.

Series [1] relates to Mus musculus. The series is described as follows: Anticonvulsant activity in ip dosed albino Carworth Farms No.1 mouse assessed as protection against 6-Hz electroshock-induced seizures after 0.25 hrs. It counts as functional. To be noted: Carworth Farms No.1, ip. Put shortly:
(§1)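 Quantitative i.p. evaluation in Carworth Farms No.1 albino mice, with graded doses in 0.5% methylcellulose. MES, scPTZ or 6-Hz (32 mA) seizure tests were run at 0.25 h.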

Series [2] concerns Mus musculus. In words: Anticonvulsant activity in ip dosed albino Carworth Farms No.1 mouse assessed as protection against subcutaneous dosed pentetrazol-induced seizures after 0.25 hrs. It counts as functional. To be noted: Carworth Farms No.1, 0.25 h. Put shortly:
as §1

In a further series the test system is Rattus norvegicus. The series is described as follows: Anticonvulsant activity in po dosed Sprague-Dawley rat assessed as protection against subcutaneous dosed pentetrazol-induced seizures after 0.5 hrs. It counts as functional. The method in brief: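 Sprague-Dawley rats received graded oral doses suspended or dissolved in 0.5% methylcellulose. Challenge was maximal electroshock or subcutaneous pentetrazol at the stated time after dosing.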

The next series has as its system Salmonella typhimurium. The series is described as follows: Mutagenicity in Salmonella typhimurium TA98 assessed as number of revertants at 10 ug/plate by Ames test (reference value: 23 +/- 3). It is filed as toxicity, organism-based. To be noted: salmonella enterica subsp. enterica serovar typhimurium. Background: The Ames test detects mutagens through reverse mutation in bacteria.

For series [3], the system named is Mus musculus. The series is described as follows: Anticonvulsant activity in albino Carworth Farms No.1 mouse assessed as protection against 6-Hz electroshock-induced seizures at 100 mg/kg, ip after 4 hrs. It counts as functional, organism-based. Put shortly: (§2)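 Carworth Farms No.1 albino mice were dosed i.p. at 100 mg/kg (0.5% methylcellulose solution or suspension). 6-Hz seizures were induced at 32 mA at 0.25, 0.5, 1.0, 2.0 and 4 h after injection. Results are given as animals protected / animals tested.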

Series [4] relates to Mus musculus. The series is described as follows: Anticonvulsant activity in albino Carworth Farms No.1 mouse assessed as protection against 6-Hz electroshock-induced seizures at 100 mg/kg, ip after 2 hrs. It is filed as functional, organism-based. The method in brief: as §2
Series [5] has as its system Mus musculus. The series is described as follows: Anticonvulsant activity in albino Carworth Farms No.1 mouse assessed as protection against 6-Hz electroshock-induced seizures at 100 mg/kg, ip after 0.5 hrs. It counts as functional, organism-based. The method in brief:
as §2

Series [6] deals with Mus musculus. In words: Anticonvulsant activity in albino Carworth Farms No.1 mouse assessed as protection against 6-Hz electroshock-induced seizures at 100 mg/kg, ip after 1 hr. It counts as functional, organism-based. The method in brief:
as §2

The subject of series [7] is Mus musculus. The series is described as follows: Anticonvulsant activity in albino Carworth Farms No.1 mouse assessed as protection against 6-Hz electroshock-induced seizures at 100 mg/kg, ip after 0.25 hrs. It is filed as functional, organism-based. Put shortly: as §2
Series [8] relates to Mus musculus. The series is described as follows: Neurotoxicity in albino Carworth Farms No.1 mouse at 100 mg/kg, ip after 0.5 hrs by rotarod test. To be noted: in vivo. It counts as toxicity, organism-based. The method in brief:
(§3)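 Mice (albino Carworth Farms No.1) were dosed i.p. at 30, 100 or 300 mg/kg in 0.5% methylcellulose. They were tested 0.5 and 4 h later on a 1-inch knurled rod rotating at 6 rpm. Neurotoxicity was scored if a mouse could not stay on the rod for at least 1 min in each of three trials. Results are given as animals toxic/animals tested, with deaths noted.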
A general note: The rotarod test checks motor coordination on a turning rod.

Series [9] relates to Mus musculus. In words: Anticonvulsant activity in albino Carworth Farms No.1 mouse assessed as protection against subcutaneous dosed pentetrazol-induced seizures at 100 mg/kg, ip after 4 hrs. It counts as functional, organism-based. The method in brief: (§4)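 Mouse i.p. screen in Carworth Farms No.1 albino mice at 30, 100 or 300 mg/kg in 0.5% methylcellulose. Testing was at 0.5 and 4 h after injection, by maximal electroshock or by subcutaneous pentetrazol challenge. Scoring was number protected / number used.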

Series [10] concerns Mus musculus. In words: Anticonvulsant activity in albino Carworth Farms No.1 mouse assessed as protection against subcutaneous dosed pentetrazol-induced seizures at 100 mg/kg, ip after 0.5 hrs. It counts as functional, organism-based. Put shortly: as §4
The test system of series [11] is Mus musculus. The series is described as follows: Anticonvulsant activity in albino Carworth Farms No.1 mouse assessed as protection against maximal electroshock-induced seizures at 100 mg/kg, ip after 4 hrs. It is filed as functional, organism-based. The method in brief: as §4
Series [12] concerns Mus musculus. The series is described as follows: Anticonvulsant activity in albino Carworth Farms No.1 mouse assessed as protection against maximal electroshock-induced seizures at 100 mg/kg, ip after 0.5 hrs. It counts as functional, organism-based. The method in brief: as §4
Background: Protection in the maximal electroshock model is a classic sign of anticonvulsant action.

The subject of series [13] is Mus musculus. The series is described as follows: Neurotoxicity in albino Carworth Farms No.1 mouse at 30 mg/kg, ip after 4 hrs by rotarod test. It is filed as toxicity, organism-based. To be noted: in vivo. Put shortly: as §3
Series [14] concerns Mus musculus. The series is described as follows: Neurotoxicity in albino Carworth Farms No.1 mouse at 100 mg/kg, ip after 4 hrs by rotarod test. It is filed as toxicity, organism-based. To be noted: in vivo. The method in brief:
as §3

In series [15] the test system is Mus musculus. In words: Neurotoxicity in albino Carworth Farms No.1 mouse at 300 mg/kg, ip after 4 hrs by rotarod test. It is filed as toxicity, organism-based. To be noted: in vivo. The method in brief:
as §3

Series [16] is described as follows: Lipophilicity of the compound using 95% methanol in water at 1 mg/ml by RT-TLC analysis. It counts as physicochemical. To be noted: buffer. Put shortly:
(§5)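 Reversed-phase TLC with a methanol–water mobile phase at the stated methanol content (v/v). Compounds were spotted from 1 mg/mL methanol solutions after 1 h chamber saturation and located under UV light. Rf was measured and RM = log(1/Rf − 1) calculated.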

Series [17] can be described thus: Lipophilicity of the compound using 90% methanol in water at 1 mg/ml by RT-TLC analysis. It is filed as physicochemical. To be noted: buffer. The method in brief: as §5
The nature of series [18]: Lipophilicity of the compound using 85% methanol in water at 1 mg/ml by RT-TLC analysis. It counts as physicochemical. To be noted: buffer. The method in brief:
as §5

Series [19] can be described thus: Lipophilicity of the compound using 75% methanol in water at 1 mg/ml by RT-TLC analysis. It is filed as physicochemical. To be noted: buffer. Put shortly: as §5
A short description of series [20]: Lipophilicity of the compound using 65% methanol in water at 1 mg/ml by RT-TLC analysis. It counts as physicochemical. To be noted: buffer. The method in brief:
as §5

Series [21] in a line: Lipophilicity of the compound at 1 mg/ml by RT-TLC analysis relative to 0% methanol. It counts as physicochemical. To be noted: methanol/water. Put shortly: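 Reversed-phase TLC used methanol–water mobile phases of 95–65% methanol. Compounds were applied from 1 mg/mL methanol solutions after 1 h chamber saturation, with UV detection. RM = log(1/Rf − 1) was calculated at each methanol level and extrapolated linearly (RM = RM0 + bC) to 0% methanol to give RM0.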

Turning to `CCCC(CCC)C(=O)O` [VALPROIC ACID], the figures for the ED50 in the series with Mus musculus [1], in the series on Mus musculus [2] and in the series with Rattus norvegicus were 126 mg/kg, 220 mg/kg and 646 mg/kg, respectively.

`Nc1ccc([N+](=O)[O-])cc1N`: the Activity in the series on Salmonella typhimurium was found to be 647.

As for `CC(NC(=O)/C=C/c1ccccc1)C(=O)NCN1CCCCC1` (racemic), the result in the series on Mus musculus [3], in the series with Mus musculus [4], in the series on Mus musculus [5], in the series on Mus musculus [6], with Mus musculus [7] and in the series with Mus musculus [9] was inactive. Further, the result in the series with Mus musculus [10], in the series on Mus musculus [11] and with Mus musculus [12] was inactive. The Activity result in the series on Mus musculus [8], with Mus musculus [13], in the series on Mus musculus [14] and in the series on Mus musculus [15] was “Non-toxic” throughout. Also, the Rm in series [16] is -0.39; in [17], -0.27; in series [18], -0.02; in series [19], 0.1; in series [20], 0.5; in series [21] it was 1.758.
